Tests used:
Human alphaherpesvirus 1 [1] = assay: In vitro antiviral activity against HSV-1 virus in BSC-1 (monkey kidney) cells.; type: functional, organism-based; settings: Human alphaherpesvirus 1, BSC-1
Method in brief: (§1)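 BSC-1 cells, 10 000/well in MEM(E) with 10% calf serum, incubated overnight at 37 °C. Drug added in quadruplicate together with HSV-1 KOS at 100 PFU/well and incubated 3 days. Read-out by ELISA with HRP-conjugated rabbit anti-HSV-1 and TMB substrate, absorbance at 450 and 570 nm. Percent absorbance reduction against virus-only wells regressed on log concentration for IC50.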

L1210 [2] = assay: concentration required to decrease the cell density in the treated cultures to one-half of the control was measured on L1210 murine Leukemia cells (in vitro); type: functional, cell-based; settings: Mus musculus
Method in brief: (§2)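 L1210 cells, 2000/well, given compound the day after plating and incubated 3 days; cell density read by MTS reduction. Concentration–response in two independent experiments. IC50 is the concentration that halves cell density relative to control, averaged over the two experiments.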

HFF = assay: Visual cytotoxicity was scored on Human foreskin fibroblasts (HFF cells) at the time of plaque enumeration.; type: functional, cell-based
Method in brief: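 Stationary HFF cells from the plaque assays, not affected by virus, inspected microscopically for cytotoxicity at the time of plaque counting.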

Human betaherpesvirus 5 [3] = assay: In vitro antiviral activity against HCMV (Towne strain) in HFF (human fibroblast) cells.; type: functional, organism-based; settings: Human betaherpesvirus 5, HFF
Method in brief: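 HFF monolayers in 24-well dishes infected with about 100 PFU HCMV/cm2 of cell sheet. After adsorption, compound in growth medium added to duplicate wells at four to eight concentrations. Incubated 7 days at 37 °C, fixed and stained with crystal violet, microscopic plaques counted. Percent plaque reduction against no-drug wells regressed on log concentration to give IC50.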

L1210 [4] = assay: Effect of initial screen concentration of 100 uM on the growth of L1210 Murine Leukemia cells; type: functional, Mus musculus
Method in brief: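 L1210 mouse leukemia cells in RPMI 1640 with 10% heat-inactivated horse serum, 2000 cells/well. Compound added the next day and incubated 3 days. Growth read by MTS tetrazolium reduction optical density as percent of control. Screen at 100 µM, or the solubility limit; value is the mean of two or three experiments.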

KB = assay: In vitro inhibition of KB (human carcinoma) cell growth.; type: functional, cell-based
Method in brief: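 KB cells, 3000–5000/well, incubated overnight at 37 °C. Compound added in quadruplicate at six to eight concentrations for 48 h (about two population doublings). Cells fixed in 95% ethanol, stained with 0.1% crystal violet, dye eluted with acidified ethanol and read at 570 nm. IC50 from regression against log concentration.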

Human betaherpesvirus 5 [5] = assay: In vitro reduction in yield of Towne strain of HCMV in HFF (human fibroblast) cells.; type: functional; settings: Human betaherpesvirus 5, HFF
Method in brief: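 HFF in 96-well plates infected with HCMV Towne at MOI 0.5-1 PFU/cell. After adsorption, compound given in duplicate, serially diluted 1:3 from 100 to 0.14 µM. After 7 days at 37 °C, one freeze-thaw cycle, then progeny titred by 1:3 serial dilution on fresh HFF monolayers with plaque counts. IC90 taken from regression of percent inhibition against log concentration.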

Human betaherpesvirus 5 [6] = assay: Antiviral activity was determined against Towne strain of HCMV by Plaque and yield reduction test (Averaged results from duplicate or triplicate experiments); type: functional
L1210 [7] = assay: concentration required to decrease the cell density in the treated cultures to one-half of the control was measured on L1210 murine Leukemia cells (in vitro); c=No significant growth inhibition observed atthe initial screen concentration; type: functional, cell-based, Mus musculus
L1210 [8] = assay: Effect of initial screen concentration of 10 uM on the growth of L1210 Murine Leukemia cells
L1210 [9] = assay: Effect of initial screen concentration of 1 uM on the growth of L1210 Murine Leukemia cells
Human alphaherpesvirus 1 [10] = assay: Antiviral activity was determined against Herpes simplex virus-1 by ELISA test (IC50 not reached at the noted concentration tested); type: functional, organism-based; method in brief: as §1
L1210 [11] = assay: concentration required to decrease the cell density in the treated cultures to one-half of the control was measured on L1210 murine Leukemia cells (in vitro) (The highest concentration tested); type: functional, cell-based; settings: Mus musculus; method in brief: as §2

Compound	IC50 (Human alphaherpesvirus 1 [1])	IC50 (L1210 [2])	IC50 (HFF)	IC50 (Human betaherpesvirus 5 [3])	Control (L1210 [4])	IC50 (KB)	IC90 (Human betaherpesvirus 5 [5])	IC90 (Human betaherpesvirus 5 [6])	IC50 (L1210 [7])	Control (L1210 [8])	Control (L1210 [9])	IC50 (Human alphaherpesvirus 1 [10])	IC50 (L1210 [11])
CSC[C@H]1OC(n2c(Cl)nc3cc(Cl)c(Cl)cc32)[C@H](O)[C@@H]1O (stereo partly specified)	> 100 µM	> 100 µM	32 µM	4.5 µM	73%	> 100 µM							
O[C@@H]1[C@@H](CF)OC(n2c(Cl)nc3cc(Cl)c(Cl)cc32)[C@@H]1O (stereo partly specified)	> 100 µM	> 100 µM	32 µM	0.5 µM	81%	> 100 µM	0.22 µM						
O[C@@H]1[C@@H](CCl)OC(n2c(Cl)nc3cc(Cl)c(Cl)cc32)[C@@H]1O (stereo partly specified)	> 100 µM	> 100 µM	32 µM	1 µM	73%	90 µM		0.52 µM					
CC(=O)OC1C(CCl)OC(n2c(Cl)nc3cc(Cl)c(Cl)cc32)C1OC(C)=O (stereo unspecified)	> 100 µM		32 µM	1.4 µM		90 µM	0.31 µM		No significant growth	96%			
Nc1nc2c(ncn2COC(CO)CO)c(=O)[nH]1 [GANCICLOVIR]	3.5 µM		> 100 µM	7.4 µM		> 100 µM	1.6 µM						
CCOC[C@H]1OC(n2c(Cl)nc3cc(Cl)c(Cl)cc32)[C@H](O)[C@@H]1O (stereo partly specified)	> 100 µM	59 µM	26 µM	4.6 µM	9%	80 µM							
CC(=O)OC1C(CF)OC(n2c(Cl)nc3cc(Cl)c(Cl)cc32)C1OC(C)=O (stereo unspecified)	> 100 µM		32 µM	0.6 µM		100 µM	0.19 µM		No significant growth	122%			
CCCCOC[C@H]1OC(n2c(Cl)nc3cc(Cl)c(Cl)cc32)[C@H](O)[C@@H]1O (stereo partly specified)	> 100 µM	> 100 µM	32 µM	14.2 µM	64%	60 µM							
CSCC1OC(n2c(Cl)nc3cc(Cl)c(Cl)cc32)C(OC(C)=O)C1OC(C)=O (stereo unspecified)	> 100 µM		32 µM	4.8 µM									
COC[C@H]1O[C@@H](n2c(Cl)nc3cc(Cl)c(Cl)cc32)[C@H](OC(C)=O)[C@@H]1OC(C)=O			26 µM	2.8 µM		80 µM			No significant growth		95%	> 100 µM	
CCOC[C@H]1O[C@@H](n2c(Cl)nc3cc(Cl)c(Cl)cc32)[C@H](OC(C)=O)[C@@H]1OC(C)=O	> 100 µM		33 µM	4.3 µM		60 µM				83%			> 10 µM
